Screening data from PubChem BioAssay.
KCNQ1 inh – human KCNQ1 channel inhibition | CHO-K1 KCNQ1, FluxOR thallium flux fluorescence; hits give high values | B-score at 10 µM | 310,000 tested, 1.3% active | AID 2642;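 active means compounds whose thallium flux B-score, printed positive for inhibition, exceeds three library SD while starting fluorescence stays within three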;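 further: channel opened by potassium depolarization with thallium stimulus after 20 min compound exposure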
KCNK9 block – blocks the human KCNK9 two-pore domain potassium channel; HEK293 KCNK9, FluxOR thallium flux fluorescence; hits give low values; B-score at 10 µM; 310,000 tested, 1.2% active;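 active means ratio B-score over 3 SD below the library mean, with starting fluorescence within 5 SD of its mean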;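 further: negative B-score means less thallium flux so channel inhibition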
Kir21 block – Kir2.1 (mouse) channel inhibition; HEK293-Kir2.1, FluxOR thallium flux fluorescence; hits give low values; 310,000 tested, 0.85% active; B-score at 10 µM;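 active means fluorescence ratio B-score at or below minus 3 SD of library scores, with starting-brightness B-score within 2 SD, cut at about -4.2 in these data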;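 further: channel flux triggered by added potassium and thallium sulfate stimulus; B-score of peak minus minimum fluorescence over baseline after thallium stimulus; more negative B-score means stronger Kir2.1 block with less thallium influx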
Target sequence (P35561 whole entry, looked up): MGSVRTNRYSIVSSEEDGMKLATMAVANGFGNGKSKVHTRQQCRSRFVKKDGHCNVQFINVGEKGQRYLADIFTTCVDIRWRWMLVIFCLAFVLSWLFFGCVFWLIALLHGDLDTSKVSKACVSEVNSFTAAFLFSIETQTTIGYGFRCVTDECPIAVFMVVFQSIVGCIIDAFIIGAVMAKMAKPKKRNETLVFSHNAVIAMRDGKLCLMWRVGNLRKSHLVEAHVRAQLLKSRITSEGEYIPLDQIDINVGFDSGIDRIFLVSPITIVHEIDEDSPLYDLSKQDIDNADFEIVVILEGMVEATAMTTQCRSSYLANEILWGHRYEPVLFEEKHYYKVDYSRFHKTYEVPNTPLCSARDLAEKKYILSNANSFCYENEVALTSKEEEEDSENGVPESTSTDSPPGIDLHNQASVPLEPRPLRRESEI
KCNK3 block – human KCNK3 channel inhibition, primary screen; CHO-KCNK3 thallium flux, FluxOR fluorescence; hits give low values; AID 602410; B-score at 10 µM; O14649; 340,000 tested, 0.84% active;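 active means B-score under library mean minus 4 SD, starting fluorescence ratio at most library mean plus 5 SD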;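 further: more negative B-score means stronger inhibition of thallium flux through KCNK3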
hERG rescue – compounds protecting human hERG from proarrhythmic drug block | 310,000 tested, 0.51% active | Q12809 | CHO-hERG, FluxOR thallium flux, dofetilide IC70 present | activation (rescue from dofetilide block), less the hit threshold, % at 10 µM;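 active means activation above the mean of controls blocked by dofetilide plus 5 SD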;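 further: thallium influx through hERG after potassium depolarization seen as dye fluorescence rise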
KCNQ1 pot – human KCNQ1 channel potentiation or activation; B-score at 10 µM; P51787; AID 2648; CHO-K1 KCNQ1, thallium flux FluxOR fluorescence; hits give high values; 310,000 tested, 0.35% active;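 active means fluorescence ratio B-score, a plate-corrected score, at least three library SD, with initial intensity B-score within 5 SD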
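Medium – assay buffer, equal DMSO in all wells · Material – CHO-K1 cell line with stable KCNQ1 potassium channel expression · Signal – kinetic FluxOR thallium fluorescence, 10-s 1-Hz baseline, 110-s post-stimulus read · Compound – single concentration per compound, DMSO matched to controls · Schedule – 37 °C overnight plating, 90-min dark dye load, 20-min compound pretreatment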
KCNK3 inh conf – human KCNK3 channel inhibition, confirmation assay. shares compounds with KCNK3 block. CHO-KCNK3 thallium flux, FluxOR fluorescence; 0% buffer, 100% carvedilol maximal block. ratio percent of control, % at 10 µM. 2,400 tested, 99% active. AID 651638;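 active means ratio percent of control, averaged over triplicates, above buffer control mean plus 5 SD, cut at about 64% in these data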;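 further: ratio is the fluorescence rise from min to max over baseline after thallium stimulus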
KCNK3 noninduced – activity in cells without induced KCNK3 expression; shares compounds with KCNK3 block; non-induced KCNK3 parental cells, FluxOR thallium flux; hits give low values; thallium flux ratio (lower = more inhibition) at 10 µM; 2,400 tested, 40% active; AID 651747;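 active means thallium flux ratio, averaged over three wells, more than 5 SD below the buffer control mean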;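 further: host cells are CHO cells without KCNK3 induction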
Large screens that a line does not name were inactive (follow-up assays come after a bar, where shown). Only some compounds are listed: those with a hit (about 3.7% of all), similar ones and a draw of the others.

CN(Cc1cnn(C)c1)Cc1nc(Cc2ccccc2Cl)no1	none
O=C(COC(=O)c1cc(-c2cccc3ccccc23)nc2ccccc12)NC1CCS(=O)(=O)C1 (stereo unspecified)	none
CCCOc1ccc(CNCCCOCC)cc1OC	none
CN(Cc1ccno1)Cc1cn(C)nc1-c1ccc(Oc2ccccc2)cc1	KCNK3 block -10 | KCNK3 inh conf 91 | KCNK3 noninduced inactive
CC(C)OC(=O)CSc1nnc(CNc2cccc(Cl)c2)n1C	none
Cc1ccc(Br)cc1S(=O)(=O)N1CCN(c2ccccc2)CC1	KCNK3 block -11 | KCNK3 inh conf 102 | KCNK3 noninduced 0.15
CCN(CC)CC(=O)Nc1sc(C)cc1C(=O)c1ccccc1	none
COn1c(=O)c(-c2cccs2)[n+]([O-])c2ccccc21	KCNK3 block -10.4 | KCNK3 inh conf 87.0 | KCNK3 noninduced 0.109
C=CCOC(=O)C1=C(C)NC(C)=C(C(=O)OCC=C)C1c1ccc(C)o1	KCNK3 block -10 | KCNK3 inh conf 104 | KCNK3 noninduced inactive
O=C(CCOc1cccc(Br)c1)Nc1ccc(F)c(S(=O)(=O)N2CCOCC2)c1	KCNK3 block -11.9 (no result: KCNQ1 inh, KCNK9 block, Kir21 block, hERG rescue, KCNQ1 pot) | KCNK3 inh conf 97.0 | KCNK3 noninduced inactive
N#Cc1cccc(S(=O)(=O)N2CCN(c3ccnc4cc(Cl)ccc34)CC2)c1	none
O=C1NCCN(Cc2ccc(Cl)c(F)c2)C1CC(=O)N1CCCCO1 (stereo unspecified)	none
CC(C)C(=O)Nc1nnc(SCC(=O)NCc2cccs2)s1	none
COc1ccc(CC(=O)Nc2ccc(C(N)=O)cc2)cc1	none
CCc1ncc(CN2CCCC(C(=O)Nc3cccc(-c4cccc(C)c4)c3)C2)cn1 (stereo unspecified)	KCNK3 block -11 | KCNK3 inh conf 115 | KCNK3 noninduced 0.15
Cc1cc(C)c(S(=O)(=O)N2CCCOC2CNC(=O)C(=O)NCc2ccco2)c(C)c1 (stereo unspecified)	none
O=C(Nc1ccc2nc(-c3cccs3)[nH]c2c1)c1ccco1	KCNK3 block -10 | KCNK3 inh conf 81 | KCNK3 noninduced inactive
Cc1ccc(NC(=S)N(Cc2ccco2)C(C)c2cccs2)c(Cl)c1 (stereo unspecified)	KCNK3 block -10.7 | KCNK3 inh conf 101.0 | KCNK3 noninduced inactive
COc1ccc(CCNC(=O)Cn2cnc3scc(-c4ccccc4)c3c2=O)cc1OC	none
CCOc1ccccc1NC1c2ccccc2C(=O)N1Cc1ccco1 (stereo unspecified)	KCNK3 block -11 | KCNK3 inh conf 98 | KCNK3 noninduced inactive
CCCCCC(C)n1[nH]c(=O)cc1N (stereo unspecified)	none
O=C(CCN1C(=O)/C(=C\c2ccccc2Cl)SC1=S)Nc1cccnc1	none
CC(=O)C1=C(Nc2ccccc2)CC(C)(O)C(C(C)=O)C1c1ccccc1 (stereo unspecified)	KCNK3 block -12 | KCNK3 inh conf 52 | KCNK3 noninduced inactive
COc1cccc(NC(=O)c2cc3ccccc3o/c2=N\O)c1	KCNK3 block -8.74 | KCNK3 inh conf 124.7 | KCNK3 noninduced 0.13
O=C(CN1CCN(c2ccc(F)cc2)CC1)Nc1ccccc1[N+](=O)[O-]	none
O=c1sc2ccccc2n1COc1ccc(Cl)cc1	KCNK3 block -9.1 | KCNK3 inh conf 124 | KCNK3 noninduced 0.15
Cc1ccc(SCCNC(=O)/C=C/c2ccccc2Cl)cc1	KCNK3 block -14 | KCNK3 inh conf 123 | KCNK3 noninduced 0.13
Cc1nc(C(=O)Nc2cccc(Cl)c2)nn1-c1cc(OC(C)C)c(Cl)cc1Cl	KCNK3 block -8.9 | KCNK3 inh conf 96 | KCNK3 noninduced inactive
Cc1ccc(SCC(=O)OCn2nnc3ccccc3c2=O)cc1C	none
CC(C)CCn1c(=O)c2sccc2n2c(CCCC(=O)N3CCN(c4ccccn4)CC3)nnc12	none
Cc1c(N=C2NN=C(c3c[nH]c4ccccc34)CS2)c(=O)n(-c2ccccc2)n1C	none
COc1ccc(S(=O)(=O)Nc2ccc(Cc3ccncc3)cc2)cc1C	none
CC1CC(C)(C)N(C(=O)CSc2ccc(-c3ccc(F)cc3)nn2)c2ccccc21 (stereo unspecified)	KCNQ1 inh 7, KCNK3 block -12 | KCNK3 inh conf 112 | KCNK3 noninduced 0.15
COc1cc2cc(CN(Cc3cccs3)C(=S)Nc3ccc(C)cc3)c(=O)[nH]c2cc1OC	none
CCOc1ccc(S(=O)(=O)N2CCOCC2)cc1NC(=O)CSCC(=O)Nc1ccc(OC)cc1	none (no result: KCNQ1 inh, KCNK9 block, Kir21 block, hERG rescue, KCNQ1 pot)
CC(=O)N1N=C(c2cccc([N+](=O)[O-])c2)OC1c1ccc(Cl)cc1Cl (stereo unspecified)	none
CCCN1C(=O)/C(=C/c2ccco2)SC1=Nc1ccc(OC)cc1	none
COc1cc(/C=C(\C#N)c2nc3ccccc3n2C)cc(OC)c1O	KCNQ1 inh 7, KCNK3 block -9.4 | KCNK3 inh conf 118 | KCNK3 noninduced 0.15
Cn1c(=O)n(CCCOc2ccc(Cl)cc2)c2ccccc21	KCNK3 block -8.7 | KCNK3 inh conf 100 | KCNK3 noninduced inactive
Cc1ccc(S(=O)(=O)N(C)C)cc1NC(=O)C(C)N(C)CCOc1ccc(Cl)cc1 (stereo unspecified)	KCNK3 block -9.4 | KCNK3 inh conf 79 | KCNK3 noninduced inactive
C=CCSc1nc(N)c(C(=O)Nc2ccccc2)cc1C#N	none
O=C(c1cc2c(ccc3ccccc32)o1)N1CCCCC1	KCNK3 block -9.12 | KCNK3 inh conf 83.7 | KCNK3 noninduced inactive
Cc1nnc(N/N=C/c2ccccc2C(F)(F)F)n1N	none
COc1ccccc1CN(C)C(=O)c1cc(-c2cccs2)nc2ccccc12	KCNK3 block -13 | KCNK3 inh conf 119 | KCNK3 noninduced 0.14
COc1ccccc1-c1cc(C(=O)N/N=C/c2cccs2)c2ccccc2n1	KCNK3 block -9.4 | KCNK3 inh conf 109 | KCNK3 noninduced inactive
Cc1noc(C)c1COc1ccc(C(=O)OCc2nnc(-c3ccc(Cl)cc3)o2)cc1	none
COc1ccc(OC)c(-c2csc(N(Cc3ccco3)C(=O)c3ccco3)n2)c1	KCNK9 block -7.3, KCNK3 block -12 | KCNK3 inh conf 102 | KCNK3 noninduced inactive
O=C(c1ccccc1)c1ncc[nH]1	none
Cc1c(NC(=O)C(C)OC(=O)C23CC4CC(CC(Br)(C4)C2)C3)c(=O)n(-c2ccccc2)n1C (stereo unspecified)	none
Cc1ccc(C)c(S(=O)(=O)C(C#N)c2nc3ccccc3nc2N2CCOCC2)c1 (stereo unspecified)	none
COc1ccc(OC)c(-c2csc(NC(=O)Cc3ccc(F)cc3)n2)c1	KCNK3 block -11.2 | KCNK3 inh conf 114.0 | KCNK3 noninduced inactive
